Experimental data taken from ChEMBL document CHEMBL1147349, “Bisamides from Aglaia species: structure analysis and potential to reverse drug resistance with cultured cells” (1993).
Converted amounts (≈) assume the structure as drawn.

Key:
Assay type in all cases: functional
[1] = Cytotoxicity against human BCA1 cells; details: read-out: ED50 (the source's name)
Summary of the method: (§1)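 Human cancer cell lines were cultured with the test compounds at concentrations up to 20 µg/ml. The read-out was cell survival, expressed as ED50.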

HT-1080 = assay: Cytotoxicity against human HT1080 cells; details: read-out: ED50 (the source's name); summary of the method: as §1
[2] = Cytotoxicity against human LUC1 cells; details: read-out: ED50 (the source's name); summary of the method: as §1
SK-MEL-2 = assay: Cytotoxicity against human SK-MEL-2 cells; details: read-out: ED50 (the source's name); summary of the method: as §1
[3] = Cytotoxicity against human Col1 cells; details: read-out: ED50 (the source's name); summary of the method: as §1
KB = assay: Cytotoxicity against human KB cells; details: read-out: ED50 (the source's name); summary of the method: as §1
[4] = Cytotoxicity against vinblastine-resistant human KBV1 cells; details: KB-V1, read-out: ED50 (the source's name)
Summary of the method: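 KB-V1 cells are routinely maintained in vinblastine (1 µg/ml) to keep the drug-resistant phenotype. For this test they were cultured with the test compounds without vinblastine, at concentrations up to 20 µg/ml. The read-out was cell survival, expressed as ED50.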

[5] = Cytotoxicity against vinblastine-resistant human KBV1 cells by dose-response study in presence of 1 ug/ml vinblastine; details: KB-V1, read-out: ED50 (the source's name)
Summary of the method: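 The resistant KB-V1 line, normally kept in vinblastine (1 µg/ml), was exposed to the test compounds up to 20 µg/ml. Vinblastine at 1 µg/ml was present in the culture medium during treatment. The read-out was cell survival, expressed as ED50.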

A-431 = assay: Cytotoxicity against human A431 cells; details: read-out: ED50 (the source's name); summary of the method: as §1
LNCaP = assay: Cytotoxicity against human LNCAP cells; details: read-out: ED50 (the source's name); summary of the method: as §1
ZR-75-1 = assay: Cytotoxicity against human ZR-75-1 cells; details: read-out: ED50 (the source's name); summary of the method: as §1

SMILES | EC50 [1] | EC50 (HT-1080) | EC50 [2] | EC50 (SK-MEL-2) | EC50 [3] | EC50 (KB) | EC50 [4] | EC50 [5] | EC50 (A-431) | EC50 (LNCaP) | EC50 (ZR-75-1)
CC[C@H](C)C(=O)N[C@@H]1CCCN1C(=O)/C=C/c1ccccc1 | > 20 µg/mL | > 20 µg/mL | > 20 µg/mL | > 20 µg/mL | > 20 µg/mL | > 20 µg/mL | > 20 µg/mL | 4.2 µg/mL | > 20 µg/mL | > 20 µg/mL | > 20 µg/mL
CC[C@H](C)C(=O)N[C@H]1CCCN1C(=O)/C=C/c1ccccc1 [ODORINE] | > 20 µg/mL | > 20 µg/mL | > 20 µg/mL | > 20 µg/mL | > 20 µg/mL | > 20 µg/mL | > 20 µg/mL | 6.4 µg/mL | > 20 µg/mL | > 20 µg/mL | > 20 µg/mL
CC(C)C(=O)N[C@H]1CCCN1C(=O)/C=C/c1ccccc1 [PIRIFERINE] | > 20 µg/mL | > 20 µg/mL | > 20 µg/mL | > 20 µg/mL | > 20 µg/mL | > 20 µg/mL | 10 µg/mL (≈ 34.9 µM) | 8.5 µg/mL | > 20 µg/mL | > 20 µg/mL | > 20 µg/mL
O=C(/C=C/c1ccccc1)NCCCCNC(=O)c1ccccc1 [PYRAMIDATINE] | > 20 µg/mL | > 20 µg/mL | > 20 µg/mL | > 20 µg/mL | > 20 µg/mL | > 20 µg/mL | > 20 µg/mL | > 20 µg/mL | > 20 µg/mL | > 20 µg/mL | > 20 µg/mL
CC[C@]1(O)C[C@@H]2CN(CCc3c([nH]c4ccccc34)[C@@](C(=O)OC)(c3cc4c(cc3OC)N(C)[C@H]3[C@@](O)(C(=O)OC)[C@H](OC(C)=O)[C@]5(CC)C=CCN6CC[C@]43[C@@H]65)C2)C1 [VINBLASTINE] | – | – | – | – | – | 0.002 µg/mL (≈ 0.00247 µM) | 2.6 µg/mL (≈ 3.21 µM) | – | – | – | –
